Test results published in ChEMBL document CHEMBL2057069, “Benzoxazole and benzothiazole amides as novel pharmacokinetic enhancers of HIV protease inhibitors” (Bioorg Med Chem Lett, 2012).

Columns and labels:
[1] = test system: Human immunodeficiency virus 1; experiment: Antiviral activity against wild type HIV1 3B infected in human MT4 LTR-EGFP cells by EGFP reporter gene assay; format: functional, organism-based; conditions: Human immunodeficiency virus 1, 3B
[2] = biological target: Cytochrome P450 3A4 (Homo sapiens, UniProt P08684); experiment: Inhibition of CYP3A4 in human liver microsomes using midazolam as substrate after 10 mins by LC/MS/MS analysis
[3] = Absolute oral bioavailability in dog at 10 mg/kg administered as single dose; format: ADME, organism-based, Canis lupus familiaris; conditions: in vivo
Method in brief: (§1)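 Single oral dose of 10 mg/kg given to rats and dogs, n = 3 per species. Plasma Cmax, Tmax, AUC0–∞ and absolute oral bioavailability were derived from the plasma profiles.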

[4] = AUC (0 to infinity) in rat at 10 mg/kg, po administered as single dose; format: ADME, organism-based; parameters: time infinity, dose 10 mg/kg, route oral; conditions: plasma
[5] = Tmax in rat at 10 mg/kg, po administered as single dose; format: ADME, organism-based; parameters: dose 10 mg/kg, route oral; conditions: in vivo; method in brief: as §1
[6] = Absolute oral bioavailability in rat at 10 mg/kg administered as single dose; format: ADME, organism-based; conditions: in vivo; method in brief: as §1
[7] = Cmax in dog at 7.5 mg/kg, po; format: ADME, organism-based, Canis lupus familiaris; parameters: dose 7.5 mg/kg, route oral; conditions: in vivo
Method in brief: (§2)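 Drug–drug interaction study in dogs, n = 3. The booster was given orally at 7.5 mg/kg as a PEG400 solution, 5 min before oral darunavir at 30 mg/kg. Darunavir plasma Cmax and AUC0–∞ were measured, with fold increase calculated against darunavir dosed alone.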

[8] = AUC (0 to infinity) in dog at 7.5 mg/kg, po; format: ADME, organism-based, Canis lupus familiaris; parameters: time infinity, dose 7.5 mg/kg, route oral; conditions: plasma; method in brief: as §2
[9] = test system: Canis familiaris; experiment: Enhancement of darunavir Cmax in dog at 7.5 mg/kg, po administered 5 mins prior to darunavir co-administration; format: ADME, organism-based, Canis lupus familiaris; parameters: dose 7.5 mg/kg, route oral; conditions: in vivo
[10] = AUC (0 to infinity) in dog at 10 mg/kg, po administered as single dose; format: ADME, organism-based, Canis lupus familiaris; parameters: time infinity, dose 10 mg/kg, route oral; conditions: plasma; method in brief: as §1
[11] = Tmax in dog at 10 mg/kg, po administered as single dose; format: ADME, organism-based, Canis lupus familiaris; parameters: dose 10 mg/kg, route oral; conditions: in vivo; method in brief: as §1
[12] = test system: Canis familiaris; experiment: Enhancement of darunavir AUC (0 to infinity) in dog at 7.5 mg/kg, po administered 5 mins prior to darunavir co-administration; format: ADME, organism-based, Canis lupus familiaris; parameters: dose 7.5 mg/kg, route oral; conditions: in vivo
[13] = Cmax in rat at 10 mg/kg, po administered as single dose; format: ADME, organism-based; parameters: dose 10 mg/kg, route oral; conditions: in vivo; method in brief: as §1
[14] = Cmax in dog at 10 mg/kg, po administered as single dose; format: ADME, organism-based, Canis lupus familiaris; parameters: dose 10 mg/kg, route oral; conditions: in vivo; method in brief: as §1
[15] = Efflux ratio of apparent permeability of the compound from basal to apical to apical to basal side of human Caco2 cells at 10 uM at pH 5.5 after 60 mins; format: ADME, cell-based; conditions: Caco-2, pH 5.5
Method in brief: (§3)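 Caco-2 monolayers; test compound at 10 µM; apparent permeability measured in secretory and absorptive directions at pH 5.5 and at pH 7.4, read after 60 min incubation; transport polarity taken as P_secretory/P_absorptive.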

[16] = Efflux ratio of apparent permeability of the compound from basal to apical to apical to basal side of human Caco2 cells at 10 uM at pH 7.4 after 60 mins; format: ADME, cell-based; conditions: Caco-2, pH 7.4; method in brief: as §3
[17] = Apparent permeability across human Caco2 cells at 10 uM at pH 7.4 after 60 mins; format: ADME, cell-based; conditions: Caco-2, pH 7.4
Method in brief: (§4)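 Caco-2 monolayers were exposed to compound at 10 µM and sampled after 60 min of incubation, at pH 5.5 or pH 7.4. Apparent permeability was measured in the absorptive and secretory directions, with efflux expressed as the secretory/absorptive ratio.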

[18] = Apparent permeability across human Caco2 cells at 10 uM at pH 5.5 after 60 mins; format: ADME, cell-based; conditions: Caco-2, pH 5.5; method in brief: as §4

Sequence of Cytochrome P450 3A4 (P08684 whole entry): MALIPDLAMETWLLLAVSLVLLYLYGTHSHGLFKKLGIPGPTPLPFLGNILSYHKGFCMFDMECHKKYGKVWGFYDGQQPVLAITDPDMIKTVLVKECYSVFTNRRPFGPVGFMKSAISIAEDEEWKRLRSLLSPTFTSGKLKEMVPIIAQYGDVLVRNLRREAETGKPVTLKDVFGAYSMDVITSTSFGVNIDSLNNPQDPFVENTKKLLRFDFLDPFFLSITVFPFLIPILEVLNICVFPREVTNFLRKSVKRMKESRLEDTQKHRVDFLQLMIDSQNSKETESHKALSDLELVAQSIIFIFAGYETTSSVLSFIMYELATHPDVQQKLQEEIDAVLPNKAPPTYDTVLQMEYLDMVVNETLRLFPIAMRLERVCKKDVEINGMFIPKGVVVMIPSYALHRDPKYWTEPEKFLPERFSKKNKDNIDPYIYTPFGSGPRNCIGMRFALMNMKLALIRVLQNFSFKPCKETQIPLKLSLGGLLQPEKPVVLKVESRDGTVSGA

EC50 [1] [µM]	IC50 [2] [µM]	Compound	also measured
45	0.037	CC(C)CN(C[C@@H](O)[C@H](Cc1ccccc1)NC(=O)OCc1cncs1)C(=O)c1ccc2nc(C(C)C)oc2c1	
48	0.022	CCN(C)c1nc2ccc(C(=O)N(CC(C)C)C[C@@H](O)[C@H](Cc3ccccc3)NC(=O)OCc3cccnc3)cc2o1	
63		CC(C)CN(C[C@@H](O)[C@H](Cc1ccccc1)NC(=O)OCc1cncs1)C(=O)c1ccc2nc(N(C)CCN(C)C)oc2c1	
> 100	0.042	CC(C)CN(C[C@@H](O)[C@H](Cc1ccccc1)NC(=O)OCc1cncs1)C(=O)c1ccc2nc(N)oc2c1	
48	0.03	C#CCN(C)c1nc2ccc(C(=O)N(CC(C)C)C[C@@H](O)[C@H](Cc3ccccc3)NC(=O)OCc3cncs3)cc2o1	
21	0.026	CCN(C)c1nc2ccc(C(=O)N(CC3CCCCC3)C[C@@H](O)[C@H](Cc3ccccc3)NC(=O)OCc3cncs3)cc2o1	
> 100		CCN(C)c1nc2ccc(C(=O)N(CCN(C)C)C[C@@H](O)[C@H](Cc3ccccc3)NC(=O)OCc3cncs3)cc2o1	
60	0.2	CC(C)CN(C[C@@H](O)[C@H](Cc1ccccc1)NC(=O)OCc1cncs1)C(=O)c1ccc2nc(NCCCN(C)C)oc2c1	
45		CCN(C)c1nc2ccc(C(=O)N(CC(C)C)C[C@H](O)[C@H](Cc3ccccc3)NC(=O)OCc3cncs3)cc2o1	
87	0.039	CCc1nc2ccc(C(=O)N(CC(C)C)C[C@@H](O)[C@H](Cc3ccccc3)NC(=O)OCc3cncs3)cc2o1	
> 100	0.2	CC(C)CN(C[C@@H](O)[C@H](Cc1ccccc1)NC(=O)OCc1cncs1)C(=O)c1ccc2nc(NCCN(C)C)oc2c1	
60		C#CCN(C[C@@H](O)[C@H](Cc1ccccc1)NC(=O)OCc1cncs1)C(=O)c1ccc2nc(N(C)CC)oc2c1	
> 100	0.055	CC(C)CN(C[C@@H](O)[C@H](Cc1ccccc1)NC(=O)OCc1cncs1)C(=O)c1ccc2ncoc2c1	
> 100	0.069	CCN(C)c1nc2ccc(C(=O)N(CC(C)C)CC(O)[C@H](Cc3cccnc3)NC(=O)OCc3cncs3)cc2o1 (single isomer, unassigned)	
71		CCN(C)c1nc2ccc(C(=O)N(CC(C)C)C[C@@H](O)[C@H](Cc3ccccc3)NC(=O)OCc3cncs3)cc2o1	bioavailability [3]: 81%; AUC(0-inf) [4]: 970 ng·h/mL; Tmax [5]: 60 min; bioavailability [6]: 44%; Cmax [7]: 610 ng/mL; AUC(0-inf) [8]: 2000 ng·h/mL; fold change (FC) [9]: 2; AUC(0-inf) [10]: 2240 ng·h/mL; Tmax [11]: 30 min; fold change (FC) [12]: 5; Cmax [13]: 240 ng/mL; Cmax [14]: 1010 ng/mL; Papp at 1 h, 10 µM [17]: 11 ×10⁻⁶ cm/s; Papp at 1 h, 10 µM [18]: 10 ×10⁻⁶ cm/s
47	0.023	CCN(C)c1nc2ccc(C(=O)N(CC(C)C)C[C@@H](O)[C@H](Cc3ccc(F)cc3)NC(=O)OCc3cncs3)cc2o1	
47		CC(C)CN(C[C@@H](O)[C@H](Cc1ccccc1)NC(=O)OCc1cncs1)C(=O)c1ccc2nc(N(C)C)oc2c1	
85	0.028	CCNc1nc2ccc(C(=O)N(CC(C)C)C[C@@H](O)[C@H](Cc3ccccc3)NC(=O)OCc3cncs3)cc2o1	
> 100	0.052	Cc1nc2ccc(C(=O)N(CC(C)C)C[C@@H](O)[C@H](Cc3ccccc3)NC(=O)OCc3cncs3)cc2o1	
49	0.2	CCN(C)c1nc2ccc(C(=O)N(CC(C)C)C[C@@H](O)[C@H](Cc3ccccc3)NC(=O)OCc3ccncc3)cc2o1	
48	0.037	CCN(C)c1nc2ccc(C(=O)N(C[C@@H](O)[C@H](Cc3ccccc3)NC(=O)OCc3cncs3)CC(C)(C)C)cc2o1	
> 100	0.14	CCN(C)c1nc2ccc(C(=O)N(CCN3CCCC3)C[C@@H](O)[C@H](Cc3ccccc3)NC(=O)OCc3cncs3)cc2o1	
> 100	0.079	CCN(C[C@@H](O)[C@H](Cc1ccccc1)NC(=O)OCc1cncs1)C(=O)c1ccc2nc(N(C)CC)oc2c1	

More lines, now with the values behind:

Compound	EC50 [1] [µM]	IC50 [2] [µM]	also measured
CC(C)CN(C[C@@H](O)[C@H](Cc1ccccc1)NC(=O)OCc1cncs1)C(=O)c1ccc2nc(N3CCOCC3)oc2c1	> 100	0.038	
O=C(N[C@@H](Cc1ccccc1)[C@H](O)CN(CCN1CCCC1)C(=O)c1ccc2nc(N3CCCC3)oc2c1)OCc1cncs1	58	0.13	
CC(C)CN(C[C@@H](O)[C@H](Cc1ccccc1)NC(=O)OCc1cncs1)C(=O)c1ccc2ncsc2c1	95	0.023	bioavailability [3]: 97%; AUC(0-inf) [4]: 7800 ng·h/mL; Tmax [5]: 30 min; bioavailability [6]: 107%; Cmax [7]: 2100 ng/mL; AUC(0-inf) [8]: 7070 ng·h/mL; fold change (FC) [9]: 2; AUC(0-inf) [10]: 2240 ng·h/mL; Tmax [11]: 60 min; fold change (FC) [12]: 4.8; Cmax [13]: 2800 ng/mL; Cmax [14]: 5200 ng/mL; efflux ratio at 1 h, 10 µM [15]: 2; efflux ratio at 1 h, 10 µM [16]: 3.6; Papp at 1 h, 10 µM [17]: 9.8 ×10⁻⁶ cm/s; Papp at 1 h, 10 µM [18]: 11 ×10⁻⁶ cm/s
CC(C)CN(C[C@@H](O)[C@H](Cc1ccccc1)NC(=O)OCc1cncs1)C(=O)c1ccc2nc(N3CCCCC3)oc2c1	36		
CN(C)CCN(C[C@@H](O)[C@H](Cc1ccccc1)NC(=O)OCc1cncs1)C(=O)c1ccc2nc(N3CCCC3)oc2c1	> 100	0.23	
CC(C)CN(C[C@@H](O)[C@H](Cc1ccccc1)NC(=O)OCc1cncs1)C(=O)c1ccc2nc(NCCCn3ccnc3)oc2c1	87		
CC(C)CN(C[C@@H](O)[C@H](Cc1ccccc1)NC(=O)OCc1cncs1)C(=O)c1ccc2nc(NC3CCN(C)CC3)oc2c1	> 100	2.7	
CCNc1nc2ccc(C(=O)N(C[C@@H](O)[C@H](Cc3ccccc3)NC(=O)OCc3cncs3)CC(C)(C)O)cc2o1	> 100		
CN(C[C@@H](O)[C@H](Cc1ccccc1)NC(=O)OCc1cncs1)C(=O)c1ccc2nc(N3CCCC3)oc2c1	> 100	0.084	
O=C(N[C@@H](Cc1ccccc1)[C@H](O)CN(CCN1CCOCC1)C(=O)c1ccc2nc(N3CCCC3)oc2c1)OCc1cncs1	> 100	0.12	
O=C(N[C@@H](Cc1ccccc1)[C@H](O)CN(CC1CCC(F)(F)CC1)C(=O)c1ccc2nc(N3CCCC3)oc2c1)OCc1cncs1	30	0.03	
CC(C)(C)CN(C[C@@H](O)[C@H](Cc1ccccc1)NC(=O)OCc1cncs1)C(=O)c1ccc2nc(N3CCCC3)oc2c1	30	0.027	
CC(C)CN(C[C@@H](O)[C@H](Cc1ccccc1)NC(=O)OCc1cncs1)C(=O)c1ccc2nc(N3CCCC3)oc2c1	> 100	0.033	
CCN(C)c1nc2ccc(C(=O)N(CCN3CCOCC3)C[C@@H](O)[C@H](Cc3ccccc3)NC(=O)OCc3cncs3)cc2o1	> 100	0.14	
CC(C)CN(C[C@@H](O)[C@H](Cc1ccccc1)NC(=O)OCc1cncs1)C(=O)c1ccc2nc(-c3ccncc3)oc2c1	> 100	0.024	
CCN(C[C@@H](O)[C@H](Cc1ccccc1)NC(=O)OCc1cncs1)C(=O)c1ccc2nc(N3CCCC3)oc2c1	69	0.06	
CC(C)CN(C[C@@H](O)[C@H](Cc1cccnc1)NC(=O)OCc1cncs1)C(=O)c1ccc2ncsc2c1	> 100	0.09	
CC(C)(O)CN(C[C@@H](O)[C@H](Cc1ccccc1)NC(=O)OCc1cncs1)C(=O)c1ccc2nc(N3CCCC3)oc2c1	> 100		
O=C(N[C@@H](Cc1ccccc1)[C@H](O)CN(CC1CCCCC1)C(=O)c1ccc2nc(N3CCCC3)oc2c1)OCc1cncs1	28	0.026	
CC(C)c1nc(CN(C)C(=O)N[C@H](C(=O)N[C@@H](Cc2ccccc2)C[C@H](O)[C@H](Cc2ccccc2)NC(=O)OCc2cncs2)C(C)C)cs1 [RITONAVIR]	0.0015		
CCN(C)c1nc2ccc(C(=O)N(CC(C)C)C[C@@H](O)[C@H](Cc3ccccc3)NC(=O)OCc3ccc4c(c3)OCO4)cc2o1	16		
CC(C)CN(C[C@@H](O)[C@H](Cc1ccccc1)NC(=O)OCc1cncs1)C(=O)c1ccc2nc(N3CCN(C)CC3)oc2c1	> 100	0.092	
CC(C)CN(C[C@H](O)[C@H](Cc1ccccc1)NC(=O)OCc1cncs1)C(=O)c1ccc2nc(N3CCCC3)oc2c1	45		
